Measurements as given in ChEMBL document CHEMBL3352171, “Synthesis and biological evaluation of andrographolide analogues as anti-cancer agents” (Eur J Med Chem, 2014).
Activity calls are given as the source filed them. The calls are words filed in the database; no cut-off is given here.

Key:
[1] = system: HEK293; assay: Cytotoxicity against HEK293 cells after 48 hrs by MTT assay; assay type: functional; conditions: Homo sapiens, HEK293, 48 h; read-out: LC50 (the source's name)
Outline: (§1)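 Cells seeded at 10,000 per well and exposed to increasing compound concentrations for 48 h. After a PBS wash, MTT (2.5 mg/mL) was added for 6 h at 37 °C, then detergent (10% NP-40, 4 mM HCl), and absorbance was read at 570 nm. LC50 is the concentration causing 50% cell death. Values are means of three independent experiments.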

[2] = system: Vero; assay: Cytotoxicity against african green monkey Vero cells after 48 hrs by MTT assay; assay type: cell-based; conditions: chlorocebus sabaeus; outline: as §1
[3] = Retention time of the compound by HPLC method; assay type: physicochemical
[4] = system: HEK293; assay: Induction of apoptosis in HEK293 cells assessed as apoptotic nuclei formation at 10 uM after 48 hrs by DAPI staining based fluorescence microscopy; assay type: functional, cell-based; conditions: Homo sapiens
[5] = system: HEK293; assay: Induction of cell death in HEK293 cells at 15 to 20 uM after 48 hrs by DAPI staining based fluorescence microscopy; assay type: functional; conditions: Homo sapiens
[6] = system: HEK293; assay: Induction of apoptosis in HEK293 cells at 5 to 20 uM after 48 hrs by DAPI staining based fluorescence microscopy; assay type: functional, cell-based; conditions: Homo sapiens
[7] = system: MCF7; assay: Cytotoxicity against human MCF7 cells after 48 hrs by MTT assay; assay type: functional; conditions: MCF7, 48 h, read-out: LC50 (the source's name); outline: as §1
[8] = Cytotoxicity against human MCF10A cells after 48 hrs by MTT assay; assay type: cell-based; conditions: mcf-10a; outline: as §1
[9] = system: HEK293; assay: Induction of apoptosis in HEK293 cells at 5 uM after 48 hrs by propidium iodide staining based flow cytometry (reference value: 24.26 +/- 0.8%); assay type: functional, Homo sapiens
[10] = system: HEK293; assay: Induction of apoptosis in HEK293 cells at 10 uM after 48 hrs by propidium iodide staining based flow cytometry (reference value: 24.26 +/- 0.8%); assay type: functional, Homo sapiens
[11] = system: HEK293; assay: Induction of apoptosis in HEK293 cells at 15 uM after 48 hrs by propidium iodide staining based flow cytometry (reference value: 24.26 +/- 0.8%); assay type: functional, Homo sapiens
[12] = system: HEK293; assay: Induction of apoptosis in HEK293 cells at 20 uM after 48 hrs by propidium iodide staining based flow cytometry (reference value: 24.26 +/- 0.8%); assay type: functional, Homo sapiens
[13] = system: HEK293; assay: Induction of cell cycle arrest in HEK293 cells assessed as accumulation at G1 phase at 5 uM after 48 hrs by propidium iodide staining based flow cytometry (reference value: 53.21 +/- 0.8%); assay type: functional, Homo sapiens
[14] = system: HEK293; assay: Induction of cell cycle arrest in HEK293 cells assessed as accumulation at G1 phase at 10 uM after 48 hrs by propidium iodide staining based flow cytometry (reference value: 53.21 +/- 0.8%); assay type: functional, Homo sapiens
[15] = system: HEK293; assay: Induction of cell cycle arrest in HEK293 cells assessed as accumulation at G1 phase at 15 uM after 48 hrs by propidium iodide staining based flow cytometry (reference value: 53.21 +/- 0.8%); assay type: functional, Homo sapiens
[16] = system: HEK293; assay: Induction of cell cycle arrest in HEK293 cells assessed as accumulation at G1 phase at 20 uM after 48 hrs by propidium iodide staining based flow cytometry (reference value: 53.21 +/- 0.8%); assay type: functional, Homo sapiens
[17] = system: HEK293; assay: Induction of cell cycle arrest in HEK293 cells assessed as accumulation at S phase at 5 uM after 48 hrs by propidium iodide staining based flow cytometry (reference value: 19.9 +/- 0.5%); assay type: functional, Homo sapiens
[18] = system: HEK293; assay: Induction of cell cycle arrest in HEK293 cells assessed as accumulation at S phase at 10 uM after 48 hrs by propidium iodide staining based flow cytometry (reference value: 19.9 +/- 0.5%); assay type: functional, Homo sapiens
[19] = system: HEK293; assay: Induction of cell cycle arrest in HEK293 cells assessed as accumulation at S phase at 15 uM after 48 hrs by propidium iodide staining based flow cytometry (reference value: 19.9 +/- 0.5%); assay type: functional, Homo sapiens
[20] = system: HEK293; assay: Induction of cell cycle arrest in HEK293 cells assessed as accumulation at S phase at 20 uM after 48 hrs by propidium iodide staining based flow cytometry (reference value: 19.9 +/- 0.5%); assay type: functional, Homo sapiens
[21] = system: HEK293; assay: Induction of cell cycle arrest in HEK293 cells assessed as accumulation at G2/M phase at 5 uM after 48 hrs by propidium iodide staining based flow cytometry (reference value: 2.63 +/- 0.7%); assay type: functional, Homo sapiens
[22] = system: HEK293; assay: Induction of cell cycle arrest in HEK293 cells assessed as accumulation at G2/M phase at 10 uM after 48 hrs by propidium iodide staining based flow cytometry (reference value: 2.63 +/- 0.7%); assay type: functional, Homo sapiens
[23] = system: HEK293; assay: Induction of cell cycle arrest in HEK293 cells assessed as accumulation at G2/M phase at 15 uM after 48 hrs by propidium iodide staining based flow cytometry (reference value: 2.63 +/- 0.7%); assay type: functional, Homo sapiens
[24] = system: HEK293; assay: Induction of cell cycle arrest in HEK293 cells assessed as accumulation at G2/M phase at 20 uM after 48 hrs by propidium iodide staining based flow cytometry (reference value: 2.63 +/- 0.7%); assay type: functional, Homo sapiens
[25] = system: HEK293; assay: Induction of apoptosis in HEK293 cells at 20 uM after 48 hrs by propidium iodide staining based flow cytometry relative to untreated control; assay type: functional, Homo sapiens
[26] = system: HEK293; assay: Increase in caspase-3 expression in HEK293 cells at LC50 level after 48 hrs by immunocytochemistry; assay type: functional, cell-based; conditions: Homo sapiens
[27] = molecular target: T1, Nuclear factor NF-kappa-B complex (Homo sapiens) (UniProt Q00653+P19838+Q04206); assay: Inhibition of NFkappaB (unknown origin) expressed in HEK293 cells assessed as reduction in transcriptional activity after 48 hrs by luciferase reporter gene assay; assay type: cell-based
T1 sequence (P19838 whole entry, looked up): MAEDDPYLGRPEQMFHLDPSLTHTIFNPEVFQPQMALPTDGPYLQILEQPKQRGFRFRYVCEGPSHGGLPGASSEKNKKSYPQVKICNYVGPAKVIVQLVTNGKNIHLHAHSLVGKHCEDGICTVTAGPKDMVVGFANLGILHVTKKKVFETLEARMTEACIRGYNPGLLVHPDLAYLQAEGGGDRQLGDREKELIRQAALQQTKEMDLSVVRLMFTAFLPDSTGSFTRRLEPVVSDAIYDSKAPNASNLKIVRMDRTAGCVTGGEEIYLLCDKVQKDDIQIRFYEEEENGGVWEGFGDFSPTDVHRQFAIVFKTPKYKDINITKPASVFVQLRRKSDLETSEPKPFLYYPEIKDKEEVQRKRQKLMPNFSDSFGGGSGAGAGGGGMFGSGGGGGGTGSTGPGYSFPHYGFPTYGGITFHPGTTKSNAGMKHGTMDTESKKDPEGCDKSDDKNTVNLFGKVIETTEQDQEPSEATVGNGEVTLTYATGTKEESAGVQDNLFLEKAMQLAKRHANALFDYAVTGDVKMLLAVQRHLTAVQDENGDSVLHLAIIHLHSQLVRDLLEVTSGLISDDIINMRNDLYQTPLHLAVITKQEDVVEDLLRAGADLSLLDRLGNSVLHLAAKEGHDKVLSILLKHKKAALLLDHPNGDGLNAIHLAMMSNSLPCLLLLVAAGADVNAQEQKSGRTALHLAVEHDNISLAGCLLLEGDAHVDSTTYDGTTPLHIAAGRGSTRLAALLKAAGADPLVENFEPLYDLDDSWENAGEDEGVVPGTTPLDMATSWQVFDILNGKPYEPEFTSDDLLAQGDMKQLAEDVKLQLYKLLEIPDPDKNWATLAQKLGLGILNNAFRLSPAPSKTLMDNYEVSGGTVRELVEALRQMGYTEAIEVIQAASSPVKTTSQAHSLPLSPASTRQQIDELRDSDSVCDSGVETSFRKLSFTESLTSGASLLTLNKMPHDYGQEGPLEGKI
T1 sequence (Q00653 whole entry, looked up): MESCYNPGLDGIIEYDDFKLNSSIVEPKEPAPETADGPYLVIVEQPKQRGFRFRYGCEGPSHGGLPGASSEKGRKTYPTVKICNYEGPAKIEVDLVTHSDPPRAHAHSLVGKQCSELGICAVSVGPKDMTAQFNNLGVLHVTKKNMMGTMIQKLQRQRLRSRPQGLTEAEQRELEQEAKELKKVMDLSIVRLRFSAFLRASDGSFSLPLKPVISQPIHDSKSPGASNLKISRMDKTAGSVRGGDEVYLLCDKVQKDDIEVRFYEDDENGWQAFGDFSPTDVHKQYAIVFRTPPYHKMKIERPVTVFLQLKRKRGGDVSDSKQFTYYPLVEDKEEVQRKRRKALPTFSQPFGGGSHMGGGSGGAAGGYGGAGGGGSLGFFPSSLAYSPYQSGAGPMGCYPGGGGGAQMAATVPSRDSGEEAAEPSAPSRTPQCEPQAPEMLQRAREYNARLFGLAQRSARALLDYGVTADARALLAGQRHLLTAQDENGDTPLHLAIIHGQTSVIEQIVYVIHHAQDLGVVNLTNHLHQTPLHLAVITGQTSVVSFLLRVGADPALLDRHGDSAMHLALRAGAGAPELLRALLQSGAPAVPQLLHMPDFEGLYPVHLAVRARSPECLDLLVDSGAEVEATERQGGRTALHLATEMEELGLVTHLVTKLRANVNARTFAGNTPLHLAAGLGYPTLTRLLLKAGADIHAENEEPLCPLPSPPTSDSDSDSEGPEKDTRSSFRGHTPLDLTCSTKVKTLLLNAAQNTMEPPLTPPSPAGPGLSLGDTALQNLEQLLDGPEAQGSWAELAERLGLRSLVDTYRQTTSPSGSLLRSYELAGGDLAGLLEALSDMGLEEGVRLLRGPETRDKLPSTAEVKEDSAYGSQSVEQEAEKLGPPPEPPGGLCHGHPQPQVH
T1 sequence (Q04206 whole entry, looked up): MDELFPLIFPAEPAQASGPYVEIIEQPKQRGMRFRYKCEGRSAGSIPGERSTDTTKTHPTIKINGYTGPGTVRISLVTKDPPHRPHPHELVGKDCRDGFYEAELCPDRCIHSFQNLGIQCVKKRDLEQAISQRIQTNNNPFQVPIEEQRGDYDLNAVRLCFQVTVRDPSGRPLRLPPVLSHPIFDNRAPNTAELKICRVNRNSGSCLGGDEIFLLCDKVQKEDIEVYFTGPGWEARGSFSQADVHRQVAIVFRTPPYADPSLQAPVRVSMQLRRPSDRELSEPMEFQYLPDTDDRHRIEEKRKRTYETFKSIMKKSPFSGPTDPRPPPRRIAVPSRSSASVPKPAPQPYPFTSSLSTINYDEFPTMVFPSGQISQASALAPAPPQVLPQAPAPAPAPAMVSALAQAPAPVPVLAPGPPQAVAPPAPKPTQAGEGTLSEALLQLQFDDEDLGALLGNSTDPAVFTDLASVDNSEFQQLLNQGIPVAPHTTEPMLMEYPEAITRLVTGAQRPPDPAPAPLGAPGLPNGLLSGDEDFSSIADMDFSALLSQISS
Outline: (§2)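 HEK-293 at 70% confluence transfected by calcium phosphate with NF-kB luciferase ([…]) and b-Gal ([…]) plasmids, 6–8 h, then fresh serum medium 12 h; treated 48 h, lysed, luciferase read and normalized to b-galactosidase. Three independent experiments.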

[28] = molecular target: T1, Nuclear factor NF-kappa-B complex (Homo sapiens); assay: Inhibition of NFkappaB (unknown origin) expressed in HEK293 cells assessed as reduction in transcriptional activity at 10 uM after 48 hrs by luciferase reporter gene assay; assay type: cell-based; outline: as §2
[29] = system: HEK293; assay: Increase in Bax expression in HEK293 cells at LC50 level after 48 hrs by Western blot method; assay type: functional, cell-based; conditions: Homo sapiens
[30] = system: HEK293; assay: Reduction in Bcl-xL expression in HEK293 cells at LC50 level after 48 hrs by Western blot method; assay type: functional, cell-based; conditions: Homo sapiens
[31] = system: HEK293; assay: Increase in PARP cleavage in HEK293 cells at LC50 level after 48 hrs by Western blot method; assay type: functional, cell-based; conditions: Homo sapiens
[32] = system: HEK293; assay: Increase in p53 expression in HEK293 cells at LC50 level after 48 hrs by Western blot method; assay type: functional, cell-based; conditions: Homo sapiens
[33] = system: HEK293; assay: Reduction in NFkappaB expression in HEK293 cells at LC50 level after 48 hrs by Western blot method; assay type: functional, cell-based; conditions: Homo sapiens
[34] = system: HEK293; assay: Increase in Bax expression in p53 deficient HEK293 cells at LC50 level after 48 hrs by Western blot method; assay type: functional, cell-based; conditions: Homo sapiens
[35] = system: HEK293; assay: Reduction in Bcl-xL expression in p53 deficient HEK293 cells at LC50 level after 48 hrs by Western blot method; assay type: functional, cell-based; conditions: Homo sapiens
[36] = system: HEK293; assay: Increase in PARP cleavage in p53 deficient HEK293 cells at LC50 level after 48 hrs by Western blot method; assay type: functional, cell-based; conditions: Homo sapiens
[37] = system: HEK293; assay: Increase in p53 expression in p53 deficient HEK293 cells at LC50 level after 48 hrs by Western blot method; assay type: functional, cell-based; conditions: Homo sapiens
[38] = system: HEK293; assay: Reduction in NFkappaB expression in p53 deficient HEK293 cells at LC50 level after 48 hrs by Western blot method; assay type: functional, cell-based; conditions: Homo sapiens
[39] = Binding affinity to GC-28 DNA (unknown origin) minor groove by DAPI staining based spectrophotometry
Outline: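 DAPI–DNA complex fluorescence read at 460 nm emission band; test compound added to the preformed complex and loss of fluorescence followed.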

[40] = system: MCF7; assay: Cytotoxicity against human MCF7 cells; assay type: functional
Outline: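 MTT viability: 10,000 cells/well, 48 h exposure to increasing concentrations, MTT 2.5 mg/mL for 6 h at 37 °C, NP-40/HCl solubilization, absorbance 570 nm. MCF-7 in DMEM with 10% FBS; MCF-10A normal cells run alongside. LC50 from three independent experiments.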

## C[C@]1(CO)[C@H]2CC[C@@]3(CO3)[C@@H](C/C=C3/C(=O)OC[C@H]3OC(=O)CCl)[C@]2(C)CC[C@H]1O
[1]
  CC50: 31 µM
[2]
  LC50: 37 µM
[3]
  Retention_time: 37.1 min

## C=C1CC[C@@H]2[C@](C)(CO)[C@H](O)CC[C@@]2(C)[C@@H]1C/C=C1/C(=O)OC[C@H]1OC(=O)CCl
[1]
  CC50: 20 µM
[2]
  LC50: 25 µM
[3]
  Retention_time: 23.2 min

## C=C1CC[C@@H]2[C@](C)(CO)[C@H](O)CC[C@@]2(C)[C@@H]1C/C=C1/C(=O)OC[C@H]1OC(=O)CBr
[4]
  Activity: Active
[5]
  Activity: Active
[6]
  Activity: Dose-dependent effect
[1]
  CC50: 12 µM
[2]
  LC50: 45 µM
[7]
  CC50: 8.4 µM
[8]
  LC50: > 40 µM
[3]
  Retention_time: 24.5 min
[9]
  Activity: 60.44%
[10]
  Activity: 67.33%
[11]
  Activity: 76.62%
[12]
  Activity: 88.84%
[13]
  Activity: 25.16%
[14]
  Activity: 19.57%
[15]
  Activity: 14.98%
[16]
  Activity: 9.01%
[17]
  Activity: 10.44%
[18]
  Activity: 10.28%
[19]
  Activity: 6.69%
[20]
  Activity: 1.57%
[21]
  Activity: 3.96%
[22]
  Activity: 2.82%
[23]
  Activity: 1.71%
[24]
  Activity: 0.58%
[25]
  fold change (FC): >4
[26]
  Activity: Active
[27]
  inhibition: Dose-dependent effect
[28]
  fold change (FC): 5
[29]
  Activity: Active
[30]
  Activity: Active
[31]
  Activity: Active
[32]
  Activity: Active
[33]
  Activity: Active
[34]
  Activity: inactive
[35]
  Activity: inactive
[36]
  Activity: inactive
[37]
  Activity: inactive
[38]
  Activity: inactive
[39]
  Activity: Active

## C[C@]1(CO)[C@H]2CC[C@]3(CO3)[C@@H](C/C=C3/C(=O)OC[C@H]3OC(=O)CI)[C@]2(C)CC[C@H]1O
[1]
  CC50: 25 µM
[2]
  LC50: 42 µM
[3]
  Retention_time: 30.2 min

## C=C1CC[C@@H]2[C@]3(C)COC(C)(C)O[C@@H]3CC[C@@]2(C)[C@@H]1C/C=C1/C(=O)OC[C@H]1OC(=O)CBr
[1]
  CC50: 17 µM
[2]
  LC50: 36 µM

## C[C@]1(CO)[C@H]2CC[C@]3(CO3)[C@@H](C/C=C3/C(=O)OC[C@H]3OC(=O)CCl)[C@]2(C)CC[C@H]1O
[1]
  CC50: 18 µM
[2]
  LC50: 43 µM
[3]
  Retention_time: 36.5 min

## C=C1CC[C@@H]2[C@](C)(CO)[C@H](O)CC[C@@]2(C)[C@@H]1C/C=C1/C(=O)OC[C@H]1OC(C)=O
[40]
  GI50: 5.49 µM
